# Screens from PubChem.
# This is a sample that favours compounds with a hit; in the whole collection about 1.4% have one here.
# MT1-MMP act inh – MT1-MMP (human) activation inhibition; HT1080 RFP-PRO-GFP cells, GFP/RFP ratio fluorescence, overnight; percent of plate control window, DMSO zero; GFP/RFP ratio change, % at 20 µM; actives 0.061% (n = 360,000); AID 651647;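 active = GFP/RFP ratio change of at least 30% with cell ATP level not reduced by more than half and red fluorescence within 50% of control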
#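 Assay system: HT1080 RFP-PRO-GFP cells. Benchmarks: DMSO vehicle wells and RFP-L50D-GFP reporter cell wells. Times: overnight cell settling, then overnight compound exposure, 37 °C, 5% CO2. Compound: 20 µM single dose, 1% DMSO. Read-out basis: GFP/RFP fluorescence ratio.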
# hiPSC survival – increases survival of single human iPS cells; hiPSC single-cell survival, ATPlite luminescence; 100% = ROCK inhibitor wells, 0% = DMSO; survival enhancement, % at 20 µM; actives 0.044% (n = 360,000); AID 602274; in the data active = survival enhancement above about 18%;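 also: cells exposed to compounds for 16 hours before the ATP read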
# CendR NRP1 mod – NRP-1/CendR interaction modulation; actives 0.85% (n = 360,000); FAM-RPARPAR peptide binding to NRP-1, fluorescence polarization; inhibition, % at 25 µM; AID 602438;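 active = inhibition or corrected inhibition above about 18%, plus a signal ratio from 0.5 to 1.5, limit read from the data, passing the limit was not always enough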
# Target sequence (O14786 whole entry, looked up): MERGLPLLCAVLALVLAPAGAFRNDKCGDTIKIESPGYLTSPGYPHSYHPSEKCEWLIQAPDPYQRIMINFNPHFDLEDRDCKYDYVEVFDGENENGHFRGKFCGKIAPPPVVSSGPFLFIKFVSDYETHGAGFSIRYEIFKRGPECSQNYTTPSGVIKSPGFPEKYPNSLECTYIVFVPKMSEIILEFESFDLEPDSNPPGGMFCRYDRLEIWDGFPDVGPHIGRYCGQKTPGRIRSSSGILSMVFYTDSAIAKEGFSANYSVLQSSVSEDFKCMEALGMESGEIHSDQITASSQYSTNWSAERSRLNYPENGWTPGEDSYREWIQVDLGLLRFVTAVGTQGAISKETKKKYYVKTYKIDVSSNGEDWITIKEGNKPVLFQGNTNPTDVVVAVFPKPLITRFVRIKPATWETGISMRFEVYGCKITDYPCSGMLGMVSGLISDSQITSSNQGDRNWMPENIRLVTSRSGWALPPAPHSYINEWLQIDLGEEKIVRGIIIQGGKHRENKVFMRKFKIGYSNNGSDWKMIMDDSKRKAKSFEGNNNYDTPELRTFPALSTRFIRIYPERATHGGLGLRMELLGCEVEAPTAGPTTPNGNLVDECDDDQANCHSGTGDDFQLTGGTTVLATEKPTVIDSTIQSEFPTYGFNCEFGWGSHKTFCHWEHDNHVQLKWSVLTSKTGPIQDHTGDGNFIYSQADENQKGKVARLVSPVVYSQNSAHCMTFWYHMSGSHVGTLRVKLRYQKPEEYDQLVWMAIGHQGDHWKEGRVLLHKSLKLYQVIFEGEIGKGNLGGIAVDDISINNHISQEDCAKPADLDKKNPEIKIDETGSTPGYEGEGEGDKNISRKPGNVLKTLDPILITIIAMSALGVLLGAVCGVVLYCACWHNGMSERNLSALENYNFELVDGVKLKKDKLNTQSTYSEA
# SKN-1 block – C. elegans SKN-1 inhibition; C. elegans VP596 Pgst-4::GFP/RFP ratio, acrylamide-induced, 24 h; inhibition, % at 21.8 µM; actives 0.49% (n = 360,000);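 active = interference check ratio from 0.5 to 1.5 plus GFP to RFP signal ratio inhibition reaching or exceeding a fixed threshold, cut at about 30% in these data, passing the limit was not always enough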
# Numbers without * were called inactive.
SMILES,MT1-MMP act inh,hiPSC survival,CendR NRP1 mod,SKN-1 block
O=C(O)/C=C/C(=O)Nc1ccc(OCc2ccccc2)cc1,1.3,-0.7,22.1*,8.0
Cc1c(C(=O)OC2CCCC2C)[nH]c2c1C(=O)CCC2 (stereo not drawn),-13.5,0.6,-15.4,0.8
C[C@H](NC(=O)c1nc[nH]c1C(=O)N1CCN(C(=O)OC(C)(C)C)CC1)c1ccccc1,0.8,-1.0,18.4,17.8
Cn1c(=O)c2[nH]c(-c3ccccc3)c(O)c2n(C)c1=O,-48.6,2.4,36.4*,-5.9
O=C1c2ccccc2C(=O)c2c1ccc(C(=O)N1CCCCC1)c2NCCO,23.2,-2.7,-1.1,40.4*
Cc1cnc(C(=O)Nc2ccccc2-c2ccc(C)o2)cn1,-141.2,0.4,0.9,36.5*
Cn1nnnc1SCC(=O)N1CCN(c2ccccc2)CC1,-0.2,0.0,16.4,-7.3
COc1ccc(F)cc1-c1cc(C(=O)NCc2cccc(C(F)(F)F)c2)[nH]n1,1.4,5.3,18.0*,7.0
O=C(Nc1ccccc1N1CCOCC1)c1ccc(N2CCCC2=O)cc1,-3.9,-0.6,25.4*,2.9
COc1ccc(C(=O)N2CCC(C)(C(=O)NS(=O)(=O)C3CC3)C2)cc1F (stereo not drawn),1.3,-1.0,21.6*,-2.7
Oc1ccc(Nc2ncnc3c2oc2ccccc23)cc1,-1.0,-0.6,-3.4,17.2
Cc1cc(NC(=O)CSc2nnc(-c3ccncc3)n2-c2ccc(F)cc2)no1,-0.9,-0.2,-13.9,42.4*
COc1ccc(-c2ccc(NC(=O)c3ccc(Br)o3)cc2)nn1,5.1,0.5,-3.1,8.5
Cc1cc(Cl)cc(C)c1OCCCCN1CCOCC1,7.4,-1.9,5.6,42.5*
Clc1ccc(OCc2noc(-c3ccsc3)n2)c(Cl)c1,-1.5,-0.5,15.1,74.2*
CC1=CC(=C2C(=O)c3ccccc3C2=O)C=C(C)N1Cc1ccco1,2.9,1.1,-21.3,15.0
N#CC1(NC(=O)COC(=O)C2CCN(S(=O)(=O)c3ccc4c(c3)OCCO4)CC2)CCCCC1,-1.1,-0.8,10.9,-16.8
CC1CCCCN1S(=O)(=O)c1ccc2c(c1)CCN2C(=O)CCC(=O)O (stereo not drawn),1.7,0.0,-4.1,4.2
N#CCCN(C(=O)Nc1ccccc1)c1ccccc1,1.4,-3.2,28.0*,-14.8
Nc1ccn(CC(=O)NCc2ccc3c(c2)OCO3)c(=O)n1,3.4,8.5,21.1*,-12.6
O=[N+]([O-])c1ccc2cn(-c3ccccc3)nc2c1,2.0,1.3,-4.5,56.8*
O=C1c2sccc2-c2cccc3cccc1c23,-23.5,2.3,16.0,32.3
CN(CC(=O)Nc1ccc(F)cc1)C(=O)Cn1c(=O)oc2ccccc21,-9.5,-0.5,-8.0,-2.7
COc1ccccc1N1CCN(C(=O)C2CC2)CC1,2.9,-0.1,1.5,-10.2
CCOc1ccc(OCC)c(NC(=O)CSCC(=O)O)c1,0.9,5.2,-2.9,35.7*
SMILES,MT1-MMP act inh,hiPSC survival,CendR NRP1 mod,SKN-1 block
COC(=O)/C(=N\Nc1ccc(Cl)cc1)Sc1nnc(-c2ccc(OC)cc2)n1C,16.3,-1.5,-3.2,5.5
CCCc1cc(=O)oc2cc(OCC(=O)N3CCOCC3)c(Cl)cc12,-0.6,-0.1,-3.5,-1.0
CCCC(NCC(O)COc1ccc(-c2ccccc2)cc1)c1ccccc1 (stereo not drawn),-4.6,-0.2,4.6,58.0*
CC(=C/c1ccco1)/C=N/N1CCN(c2ccccc2)CC1,0.6,-3.0,-0.9,36.0*
CC(=O)Nc1c([N+](=O)[O-])cc2c3c(cccc13)CC2,3.7,-0.1,-0.5,12.0
N#C/C(=N\Nc1ccccc1)C(N)=S,2.4,0.4,-2.9,-5.1
O=C(NCCn1ccc2ccccc21)C1CCCCC1,2.6,-0.3,-0.1,9.1
COc1ccc(CNC(=O)Cn2ccc(N)nc2=O)cc1,5.8,2.0,32.3*,5.3
COc1ccc(N=Nc2ccc(N)nc2N)cc1,-1.6,0.6,-24.4,25.6
Cc1ccc(-c2[nH]ncc2/C=C(\C#N)C(=O)NC2CCCCC2)cc1,-10.1,2.7,16.8,58.6*
O=[N+]([O-])c1ccccc1NCCOc1ccccc1,5.0,1.8,2.2,45.8*
c1ccc(CCNc2ccc3c(c2)Cc2ccccc2-3)nc1,3.9,1.7,28.8*,-1.6
O=C1CC(NNC(=O)c2ccc(Br)cc2)C(=O)N1 (stereo not drawn),2.5,1.3,-3.0,42.8*
O=C(O/N=C1/CCSc2ccccc21)c1ccccc1,-0.5,-1.3,26.0*,-1.2
C#CCNC(=O)C1=C[C@@H](c2cn(C(C)=O)c3ccccc23)C[C@@H](OCCCCO)O1,-2.5,-1.4,-23.0,44.8*
CCOc1ccccc1Oc1coc2cc(OCC(=O)O)ccc2c1=O,-8.3,1.5,1.2,4.0
CC(/C=N/N1CCN(c2ccccn2)CC1)=C\c1ccccc1,4.1,-2.5,0.2,66.8*
O=C(NCc1ccc2c(c1)OCO2)c1ccc(Cl)c(S(=O)(=O)NCc2ccccc2)c1,0.4,-0.8,-0.4,18.4
Cc1ccsc1C(=O)OCC(=O)NC1CCCC1,2.1,-0.4,21.2*,-10.7
Cc1ccccc1NC(=O)CSc1nccn1Cc1ccco1,-0.7,-1.7,-13.9,-2.5
Cc1ccc(-n2c(N)c(C(=O)Nc3ccccc3F)sc2=S)cc1C,-7.6,1.0,11.0,7.0
Cc1nn(Cc2ccccc2)c(Cl)c1C(=O)OCc1nnc(-c2ccccc2)o1,3.1,0.9,-7.7,-38.9
CC(=O)Nc1ccc(Oc2nc(-c3cccnc3)nc3sc4c(c23)CCCC4)cc1,-0.9,-0.4,0.8,3.9
COc1ccc(NC(=O)NC(=O)c2ccccc2)cc1,1.7,-0.8,-3.1,-8.0
CCC1(CC)NC(=O)N(CC(=O)OCC(=O)Nc2cc(OC)ccc2OC)C1=O,0.2,-2.2,24.2*,1.7
CSc1nc2ccccc2c(=O)n1C1CCOC(C)(C)C1 (stereo not drawn),0.9,0.3,27.7*,-2.2
NC(Cc1ccc(Cl)cc1)c1csc(Nc2nccc(C(F)(F)F)n2)n1 (stereo not drawn),1.8,1.5,-4.3,14.6
CCN1C(=O)N[C@@H](c2ccccc2)[C@@H](C(=O)OC)[C@H]1C,7.7,5.5,21.6,12.5
COc1ccccc1C=NNc1ccc([N+](=O)[O-])cn1,-4.7,0.1,24.1*,1.0
CCCCNc1nnc(SCC(=O)c2c[nH]c3ccccc23)s1,-3.3,3.5,-22.7,4.6
